Activity calls are given as the source filed them.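 Rule for the calls, unless noted: active = viability at or under a set limit in both replicates, limit being median viability minus 3 SD (cut at about 48% in these data, passing the limit was not always enough); inconclusive = at or under the limit in just one replicate; inactive = at or above the limit in both replicates.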

A short description of assay [1]: reducers of endogenous Her2 protein level, primary screen, SKBR3 breast tumor cells, AlphaScreen, ATP viability (AID 461;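 active = Her2 level under about 52% in both replicate screens, with viability over 70% of control, limit read from the data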;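 for Her2 level: lower value means less Her2 protein in the cells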;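 for viability: percent of carrier control wells set as 100% viability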). As to conditions: 18-24 h, measured here: SKBR3 viability, ATP luminescence, at 10 µM. (In general: In Alpha technology, singlet oxygen from a donor bead excites a nearby acceptor bead.)
Assay [2] addresses Receptor tyrosine-protein kinase erbB-2 (Homo sapiens) (UniProt P04626). The description is as above. The conditions noted are these: 18-24 h, at 10 µM, stronger effect = lower value.
Assay [3] can be described thus: SK-BR-3 cell growth inhibitors, pilot screen, 24 h, human (AID 572;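 active = viability at or below 10% of carrier control in both of two separate runs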;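 note: compound exposure lasted between 18 and 24 h rather than exactly 24 h; 100% = carrier-treated control wells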). As to conditions: SK-BR-3 viability, CellTiter-Glo luminescence, at 10 µM, stronger effect = lower value.
A short description of assay [4]: HUVEC growth inhibition – cell-based, human, primary screen (AID 575;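 active = viability at or below 30% in both replicate assays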;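 note: 100% = median of untreated cell wells with 0.1% DMSO on each plate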). The conditions noted are these: HUVEC proliferation, CellTiter-Glo luminescence, 72 h; at 10 µM; stronger effect = lower value. In outline: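 System: primary human umbilical vein endothelial cells; Quantity: 1250 endothelial cells in each well; Buffer or medium: supplemented EBM, 2% fetal bovine serum; Doses: one dose, 10 µM final, 0.1% DMSO; Incubation: 72 h compound incubation; Technique: ATP-based CellTiter-Glo luminescent read; Evaluation: percent of median DMSO-control luminescence; Controls: vehicle and MePR control wells.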
For orientation: In ATP-based viability assays light output follows the ATP content of the culture.

Assay [5] can be described thus: growth inhibitors of H69AR lung tumor, primary screen, human, duplicate replicates (AID 580).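 Note: 100% = mean luminescence of untreated wells and 0% = no signal.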 As to conditions: H69AR lung tumor cells viability, ATP luminescence, 72 h; at 10 µM; stronger effect = lower value.
The nature of assay [6]: reversal of MRP1-mediated doxorubicin resistance, pilot screen, H69AR cells, doxorubicin co-treatment (AID 601;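 active = viability loss from added drug above about 55%, and viability with drug at most 40%, in both replicates, limit read from the data, passing the limit was not always enough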). The conditions noted are these: CellTiter-Glo, 72 h, at 10 µM; for differential viability (reversal): stronger effect = higher value.
Assay [7] can be described thus: 384-well plate pilot, post-Golgi transport modulator project, inhibition of yeast transport mutant growth (AID 636; in the data active = inhibition above about 31%). The conditions noted are these: absorbance 615 nm, about 18 h, stronger effect = higher value.
The nature of assay [8]: growth suppression of yeast trafficking mutant, preliminary HTS, modulators of trafficking downstream of Golgi apparatus project, 1536-format plate, OD 615 nm (AID 637; in the data active = inhibition above about 30%). The conditions noted are these: yeast transport mutant growth, absorbance 615 nm, 18 h; stronger effect = higher value.
[9] abbreviates: H69AR cells + 2 uM doxorubicin, measured here: viability with 2 uM doxorubicin, stronger effect = lower value.
The mark [10] stands for this setting: H69AR cells, compound alone cytotoxicity.

Receptor tyrosine-protein kinase erbB-2 (Homo sapiens), sequence (P04626 whole entry, looked up): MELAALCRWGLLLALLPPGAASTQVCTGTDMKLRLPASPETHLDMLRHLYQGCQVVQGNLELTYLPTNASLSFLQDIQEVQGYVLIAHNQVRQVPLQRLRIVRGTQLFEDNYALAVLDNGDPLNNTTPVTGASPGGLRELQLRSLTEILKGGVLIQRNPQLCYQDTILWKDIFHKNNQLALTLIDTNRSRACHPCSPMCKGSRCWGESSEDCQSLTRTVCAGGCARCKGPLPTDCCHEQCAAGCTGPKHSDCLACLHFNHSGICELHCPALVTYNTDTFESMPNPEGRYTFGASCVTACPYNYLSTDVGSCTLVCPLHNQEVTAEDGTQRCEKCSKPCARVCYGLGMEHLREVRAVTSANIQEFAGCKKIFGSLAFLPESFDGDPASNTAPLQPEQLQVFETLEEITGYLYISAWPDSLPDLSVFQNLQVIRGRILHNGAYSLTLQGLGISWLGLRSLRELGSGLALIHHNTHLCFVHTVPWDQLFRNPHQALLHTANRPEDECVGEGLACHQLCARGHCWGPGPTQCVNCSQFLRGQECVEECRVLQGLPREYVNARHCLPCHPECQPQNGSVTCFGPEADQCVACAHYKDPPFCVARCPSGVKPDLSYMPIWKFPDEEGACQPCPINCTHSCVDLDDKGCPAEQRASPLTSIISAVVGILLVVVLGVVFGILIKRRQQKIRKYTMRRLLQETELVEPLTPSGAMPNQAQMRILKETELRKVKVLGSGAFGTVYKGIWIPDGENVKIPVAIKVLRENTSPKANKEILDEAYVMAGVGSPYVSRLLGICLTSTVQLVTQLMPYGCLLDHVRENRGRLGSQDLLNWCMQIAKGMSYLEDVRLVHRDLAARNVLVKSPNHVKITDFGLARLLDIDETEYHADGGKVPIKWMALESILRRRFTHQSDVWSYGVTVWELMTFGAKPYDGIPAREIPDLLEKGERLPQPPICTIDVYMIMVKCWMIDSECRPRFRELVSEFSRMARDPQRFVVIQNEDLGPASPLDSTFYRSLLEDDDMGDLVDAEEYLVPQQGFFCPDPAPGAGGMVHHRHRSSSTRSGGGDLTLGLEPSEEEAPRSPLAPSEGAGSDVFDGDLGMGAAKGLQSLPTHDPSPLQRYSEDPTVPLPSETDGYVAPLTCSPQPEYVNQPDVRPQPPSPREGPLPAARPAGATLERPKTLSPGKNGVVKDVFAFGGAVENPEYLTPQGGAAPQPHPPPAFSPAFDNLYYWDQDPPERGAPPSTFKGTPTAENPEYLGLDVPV

`COc1ccc(S(=O)(=O)N(C)c2ccc(C(=O)N3CCOCC3)cc2)cc1`: the viability – broadly, a read-out of living cells in per cent, often relative to untreated cells – is 79.5% in assay [1]; 79.5% (inactive) in assay [3]; 94.4% (inactive) in assay [4]; 95.2% (inactive) in assay [5]; 91.5% in assay [6] (setting [9]); 95.2% in assay [6] (setting [10]). Further, the Her2 level in assay [2] was 89.5% (inactive). Moreover, the differential viability (reversal) in assay [6] (H69AR cells + 2 uM doxorubicin) was 3.61% (inactive). Besides, the inhibition (usually the relative decrease from the control value, in per cent) in assay [7] is -0.92% (inactive); in assay [8] it was 1.8% (inactive).
For `Brc1cccc(-c2cnc3n2CCCCC3)c1`, the viability was 95.5% in assay [1]; 95.5% (inactive) in assay [3]; 67.1% (inactive) in assay [4]; 91.5% (inactive) in assay [5]; 80.4% in assay [6] (setting [9]); 91.5% in assay [6] (setting [10]). For the same compound, in assay [2], the Her2 level was 89.5% (inactive). In assay [6] (H69AR cells + 2 uM doxorubicin), the differential viability (reversal) is 11.1% (inactive). In addition, the inhibition in assay [7] was -6.53% (inactive); in assay [8], 4.26% (inactive).
Turning to `CCOCCCNC(=O)C1CCN(S(=O)(=O)N(CC(C)C)CC(C)C)CC1`, the viability in assay [1] is 121%; in assay [3] it was 121% (inactive); in assay [4], 97.9% (inactive); in assay [5], 111% (inactive); in assay [6] (setting [9]) it was 87.3%; in assay [6] (setting [10]), 111%. In assay [2], the Her2 level was 100% (inactive). For the same compound, in assay [6] (H69AR cells + 2 uM doxorubicin), the differential viability (reversal) is 24% (inactive). Also, the inhibition in assay [7] is -4.13% (inactive); in assay [8], 2.1% (inactive).
Take `C=CCN(C(=O)CNC(=O)c1ccco1)C(C(=O)NC1CCCCC1)c1ccccc1F` (stereo not given): the viability was 108% in assay [1]; 108% (inactive) in assay [3]; 96.2% (inactive) in assay [4]; 100% (inactive) in assay [5]; 93.5% in assay [6] (setting [9]); 100% in assay [6] (setting [10]). Moreover, in assay [2], the Her2 level was 108% (inactive). Further, the differential viability (reversal) in assay [6] (H69AR cells + 2 uM doxorubicin) is 6.92% (inactive). Further, the inhibition is -2.43% (inactive) in assay [7] and 1.27% (inactive) in assay [8].
Turning to `CCOC(=O)C1CCN(c2c(NCCCN(CC)c3ccccc3)c(=O)c2=O)CC1`, the viability is 83.5% in assay [1]; 83.5% (inactive) in assay [3]; 91.9% (inactive) in assay [4]; 81.1% (inactive) in assay [5]; 72.9% in assay [6] (setting [9]); 81.1% in assay [6] (setting [10]). Also, the Her2 level in assay [2] was 86.5% (inactive). Further, the differential viability (reversal) in assay [6] (H69AR cells + 2 uM doxorubicin) is 8.21% (inactive). Also, the inhibition in assay [7] was -1.18% (inactive); in assay [8] it was 0.18% (inactive).
Regarding `Cc1cc2ncn(N)c2cc1C`, the viability in assay [1] is 99.5%; in assay [3] it was 99.5% (inactive); in assay [4], 101% (inactive); in assay [5], 98.8% (inactive); in assay [6] (setting [9]), 98.3%; in assay [6] (setting [10]), 98.8%. The Her2 level in assay [2] was 84% (inactive). Moreover, in assay [6] (H69AR cells + 2 uM doxorubicin), the differential viability (reversal) was 0.485% (inactive). For the same compound, the inhibition in assay [7] is -7.7% (inactive); in assay [8], 1.83% (inactive).
`CC(=O)c1cccc(NC(=O)N2CCCC2C(=O)NCc2ccc(C)cc2)c1` (stereo not given): the viability in assay [1] was 104%; in assay [3], 104% (inactive); in assay [4], 92.5% (inactive); in assay [5], 95.6% (inactive); in assay [6] (setting [9]), 87.1%; in assay [6] (setting [10]), 95.6%. Further, in assay [2], the Her2 level is 93.5% (inactive). The differential viability (reversal) in assay [6] (H69AR cells + 2 uM doxorubicin) was 8.41% (inactive). For the same compound, the figures for the inhibition in assay [7] and in assay [8] were -8.92% (inactive) and 8.33% (inactive), respectively.
`CCOC(=O)N1CCC(NC(=O)CCc2c(C)nc3c(c(C)nn3C(C)(C)C)c2C)CC1`: the viability was 91% in assay [1]; 91% (inactive) in assay [3]; 82.2% (inactive) in assay [4]; 85.1% (inactive) in assay [5]; 83.9% in assay [6] (setting [9]); 85.1% in assay [6] (setting [10]). Further, the Her2 level in assay [2] is 78.5% (inactive). Further, the differential viability (reversal) in assay [6] (H69AR cells + 2 uM doxorubicin) is 1.25% (inactive). In addition, the inhibition was -4.61% (inactive) in assay [7] and -3.02% (inactive) in assay [8].
Turning to `CCCCOC(=O)CN1C(=O)c2ccc(C(=O)OCCCC)cc2C1=O`, the viability in assay [1] is 87%; in assay [3], 87% (inactive); in assay [4] it was 92.3% (inactive); in assay [5], 106% (inactive); in assay [6] (setting [9]) it was 95.3%; in assay [6] (setting [10]) it was 106%. In addition, in assay [2], the Her2 level was 94% (inactive). Also, in assay [6] (H69AR cells + 2 uM doxorubicin), the differential viability (reversal) was 10.4% (inactive). The inhibition was -2.97% (inactive) in assay [7] and 0.82% (inactive) in assay [8].
On to `Cc1cc2c(cc1C)-c1nnnn1C(C)(C)C2`, for which the viability is 110% in assay [1]; 110% (inactive) in assay [3]; 101% (inactive) in assay [4]; 91.9% (inactive) in assay [5]; 87.1% in assay [6] (setting [9]); 91.9% in assay [6] (setting [10]). Further, in assay [2], the Her2 level was 97.5% (inactive). The differential viability (reversal) in assay [6] (H69AR cells + 2 uM doxorubicin) was 4.78% (inactive). Further, the inhibition in assay [7] was -9.07% (inactive); in assay [8], -5.24% (inactive).
Take `Cc1csc(NC(=O)CCCSc2nc3ccccc3s2)n1`: the viability was 100% in assay [1]; 100% (inactive) in assay [3]; 62.9% (inactive) in assay [4]; 96% (inactive) in assay [5]; 95.9% in assay [6] (setting [9]); 96% in assay [6] (setting [10]). The Her2 level in assay [2] is 71% (inactive). Also, the differential viability (reversal) in assay [6] (H69AR cells + 2 uM doxorubicin) was 0.115% (inactive). Also, the inhibition in assay [7] was -5.87% (inactive); in assay [8], 5.57% (inactive).
With `CC1=C(C(=O)Nc2ccccc2)C(c2cccs2)C(C#N)=C(SCC#N)N1` (stereo not given), the viability is 104% in assay [1]; 104% (inactive) in assay [3]; 64% (inactive) in assay [4]; 82.8% (inactive) in assay [5]; 96.2% in assay [6] (setting [9]); 82.8% in assay [6] (setting [10]). Further, the Her2 level in assay [2] is 96.5% (inactive). The differential viability (reversal) in assay [6] (H69AR cells + 2 uM doxorubicin) was -13.4% (inactive). Besides, the inhibition in assay [7] is -0.4% (inactive); in assay [8] it was 19.2% (inactive).
With `COc1ccc(C2c3sc(=O)[nH]c3SC3C4CCC(C4)C23)cc1` (stereo not given), the viability in assay [1] is 99.5%; in assay [3] it was 99.5% (inactive); in assay [4], 80.1% (inactive); in assay [5], 89.7% (inactive); in assay [6] (setting [9]) it was 87.7%; in assay [6] (setting [10]) it was 89.7%. For the same compound, the Her2 level in assay [2] is 94.5% (inactive). In addition, in assay [6] (H69AR cells + 2 uM doxorubicin), the differential viability (reversal) is 1.93% (inactive). Further, the inhibition in assay [7] is 6.4% (inactive); in assay [8], 5.97% (inactive).
In the case of `COc1cc(C(=O)Nc2cc(Cl)ccc2C)c(-n2cnnn2)cc1OC`, the viability in assay [1] is 102%; in assay [3] it was 102% (inactive); in assay [4] it was 92.6% (inactive); in assay [5] it was 94.9% (inactive); in assay [6] (setting [9]), 90.8%; in assay [6] (setting [10]), 94.9%. Also, in assay [2], the Her2 level is 98% (inactive). Besides, the differential viability (reversal) in assay [6] (H69AR cells + 2 uM doxorubicin) was 4.13% (inactive). The values for the inhibition in assay [7] and in assay [8] were -8% (inactive) and 2.95% (inactive), respectively.
As for `COC(=O)c1[nH]c2cccc(C)c2c1NC(=O)CN1CCCc2ccccc21`, the viability was 77.5% in assay [1]; 77.5% (inactive) in assay [3]; 67.1% (inactive) in assay [4]; 78.8% (inactive) in assay [5]; 76.7% in assay [6] (setting [9]); 78.8% in assay [6] (setting [10]). The Her2 level in assay [2] is 92% (inactive). Moreover, in assay [6] (H69AR cells + 2 uM doxorubicin), the differential viability (reversal) is 2.1% (inactive). In addition, the inhibition in assay [7] is -1.47% (inactive); in assay [8] it was 2.79% (inactive).
With `Oc1c(Cl)cc(Cl)cc1CNc1ccc(Br)cn1`, the viability was 100% in assay [1]; 100% (inactive) in assay [3]; 74.8% (inactive) in assay [4]; 93.2% (inactive) in assay [5]; 96.8% in assay [6] (setting [9]); 93.2% in assay [6] (setting [10]). In assay [2], the Her2 level is 88% (inactive). The differential viability (reversal) in assay [6] (H69AR cells + 2 uM doxorubicin) was -3.58% (inactive). In addition, the inhibition is 1.58% (inactive) in assay [7] and 13.4% (inactive) in assay [8].

These data come from PubChem BioAssay.
